Experimental data reported in ChEMBL document CHEMBL5247578, “Effective synthesis of benzimidazoles-imidazo[1,2-a]pyrazine conjugates: A comparative study of mono-and bis-benzimidazoles for antitumor activity” (Eur J Med Chem, 2019).

Legend:
K562 [1] = assay: Antiproliferative activity against human K562 cells assessed as cell growth inhibition by measuring lethal concentration incubated for 48 hrs by sulforhodamine B assay; type: functional; conditions: read-out: LC50 (the source's name)
UACC-257 = assay: Antiproliferative activity against human UACC-257 cells assessed as cell growth inhibition by measuring lethal concentration incubated for 48 hrs by sulforhodamine B assay; type: functional; conditions: read-out: LC50 (the source's name)
Procedure, shortened: (§1)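 NCI-60 five-dose screen (10^-4 to 10^-8 M, 10-fold dilutions; DMSO stocks). Cells in RPMI 1640 with 5% FBS and 2 mM L-glutamine, preincubated 24 h, then exposed 48 h at 37 °C, 5% CO2. Fixed with cold TCA, stained with 0.4% SRB, absorbance read at 515 nm. Time-zero plates used as reference. LC50 taken from [(Ti-Tz)/Tz]×100 […].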

MDA-MB-435 = assay: Growth inhibition against human MDA-MB-435 cells assessed as total growth inhibitory concentration incubated for 48 hrs by sulforhodamine B assay; type: functional
RXF 393 = assay: Antiproliferative activity against human RXF 393 cells assessed as cell growth inhibition by measuring lethal concentration incubated for 48 hrs by sulforhodamine B assay; type: functional; conditions: read-out: LC50 (the source's name)
SF-295 [2] = assay: Antiproliferative activity against human SF-295 cells assessed as cell growth inhibition by measuring lethal concentration incubated for 48 hrs by sulforhodamine B assay; type: functional; conditions: read-out: LC50 (the source's name)
K562 [3] = assay: Growth inhibition against human K562 cells incubated for 48 hrs by sulforhodamine B assay; type: functional
Calf thymus DNA [4] = assay: Binding affinity to calf thymus DNA assessed as DNA intercalation by measuring Stem-Volmer quenching constant at temperature of 308 K by fluorescence spectroscopic method; type: nucleic-acid assay; conditions: Bos taurus
K562 [5] = assay: Antiproliferative activity against human K562 cells assessed as cell growth at 0.000001 M incubated for 48 hrs by SRB assay relative to control; type: functional; conditions: read-out: Activity
SW-620 = assay: Antiproliferative activity against human SW620 cells assessed as cell growth at 0.00001 M incubated for 48 hrs by SRB assay relative to control; type: functional; conditions: read-out: Activity
Calf thymus DNA [6] = assay: Binding affinity to calf thymus DNA assessed as fluorescence quenching intensity at 5 uM at temperature of 318 K by fluorescence spectroscopic method relative to control; type: nucleic-acid assay; conditions: Bos taurus
Malme-3M = assay: Growth inhibition against human Malme-3M cells assessed as total growth inhibitory concentration incubated for 48 hrs by sulforhodamine B assay; type: functional
Calf thymus DNA [7] = assay: Binding affinity to calf thymus DNA assessed as DNA intercalation by measuring Stem-Volmer quenching constant at temperature of 318 K by fluorescence spectroscopic method; type: nucleic-acid assay; conditions: Bos taurus
Calf thymus DNA [8] = assay: Binding affinity to calf thymus DNA assessed as quenching constant at temperature of 308 K by fluorescence spectroscopic method; type: nucleic-acid assay; conditions: Bos taurus
SNB-75 = assay: Antiproliferative activity against human SNB-75 cells assessed as cell growth inhibition by measuring lethal concentration incubated for 48 hrs by sulforhodamine B assay; type: functional; conditions: read-out: LC50 (the source's name); procedure, shortened: as §1
SK-OV-3 = assay: Growth inhibition against human SK-OV-3 cells assessed as total growth inhibitory concentration incubated for 48 hrs by sulforhodamine B assay; type: functional
Calf thymus DNA [9] = assay: Binding affinity to calf thymus DNA assessed as gibbs free energy change at temperature of 308 K by Van't Hoff plot analysis; type: nucleic-acid assay; conditions: Bos taurus
T47D = assay: Growth inhibition against human T47D cells assessed as total growth inhibitory concentration incubated for 48 hrs by sulforhodamine B assay; type: functional
SN12C = assay: Antiproliferative activity against human SN12C cells assessed as cell growth at 0.0001 M incubated for 48 hrs by SRB assay relative to control; type: functional; conditions: read-out: Activity
LOX IMVI = assay: Growth inhibition against human LOX IMVI cells assessed as total growth inhibitory concentration incubated for 48 hrs by sulforhodamine B assay; type: functional
Calf thymus DNA [10] = assay: Binding affinity to calf thymus DNA assessed as quenching constant at temperature of 318 K by fluorescence spectroscopic method; type: nucleic-acid assay; conditions: Bos taurus
Calf thymus DNA [11] = assay: Binding affinity to calf thymus DNA assessed as change in enthalpy at temperature of 298 K by Van't Hoff plot analysis; type: nucleic-acid assay; conditions: Bos taurus
Calf thymus DNA [12] = assay: Binding affinity to calf thymus DNA assessed as binding constant at temperature of 308 K by Stern-Volmer quenching plot based fluorescence spectroscopic method; type: nucleic-acid assay; conditions: Bos taurus
NCI-H226 = assay: Growth inhibition against human NCI-H226 cells assessed as total growth inhibitory concentration incubated for 48 hrs by sulforhodamine B assay; type: functional
UO-31 = assay: Antiproliferative activity against human UO-31 cells assessed as cell growth at 0.0001 M incubated for 48 hrs by SRB assay relative to control; type: functional; conditions: read-out: Activity
HCT-116 = assay: Antiproliferative activity against human HCT-116 cells assessed as cell growth inhibition by measuring lethal concentration incubated for 48 hrs by sulforhodamine B assay; type: functional; conditions: read-out: LC50 (the source's name)
Calf thymus DNA [13] = assay: Binding affinity to calf thymus DNA assessed as gibbs free energy change at temperature of 298 K by Van't Hoff plot analysis; type: nucleic-acid assay; conditions: Bos taurus
UACC-62 = assay: Growth inhibition against human UACC-62 cells assessed as total growth inhibitory concentration incubated for 48 hrs by sulforhodamine B assay; type: functional
Calf thymus DNA [14] = assay: Binding affinity to calf thymus DNA assessed as binding constant at temperature of 318 K by Stern-Volmer quenching plot based fluorescence spectroscopic method; type: nucleic-acid assay; conditions: Bos taurus
EKVX = assay: Growth inhibition against human EKVX cells assessed as total growth inhibitory concentration incubated for 48 hrs by sulforhodamine B assay; type: functional
786-0 = assay: Growth inhibition against human 786-0 cells assessed as total growth inhibitory concentration incubated for 48 hrs by sulforhodamine B assay; type: functional
NCI-H522 = assay: Antiproliferative activity against human NCI-H522 cells assessed as cell growth at 0.0001 M incubated for 48 hrs by SRB assay relative to control; type: functional; conditions: read-out: Activity
Albumin = Albumin (Bos taurus, UniProt P02769); assay: Binding affinity to bovine serum albumin assessed as fluorescence quenching by fluorescence spectroscopic method relative to control; conditions: cattle
Chain of Albumin (P02769 whole entry): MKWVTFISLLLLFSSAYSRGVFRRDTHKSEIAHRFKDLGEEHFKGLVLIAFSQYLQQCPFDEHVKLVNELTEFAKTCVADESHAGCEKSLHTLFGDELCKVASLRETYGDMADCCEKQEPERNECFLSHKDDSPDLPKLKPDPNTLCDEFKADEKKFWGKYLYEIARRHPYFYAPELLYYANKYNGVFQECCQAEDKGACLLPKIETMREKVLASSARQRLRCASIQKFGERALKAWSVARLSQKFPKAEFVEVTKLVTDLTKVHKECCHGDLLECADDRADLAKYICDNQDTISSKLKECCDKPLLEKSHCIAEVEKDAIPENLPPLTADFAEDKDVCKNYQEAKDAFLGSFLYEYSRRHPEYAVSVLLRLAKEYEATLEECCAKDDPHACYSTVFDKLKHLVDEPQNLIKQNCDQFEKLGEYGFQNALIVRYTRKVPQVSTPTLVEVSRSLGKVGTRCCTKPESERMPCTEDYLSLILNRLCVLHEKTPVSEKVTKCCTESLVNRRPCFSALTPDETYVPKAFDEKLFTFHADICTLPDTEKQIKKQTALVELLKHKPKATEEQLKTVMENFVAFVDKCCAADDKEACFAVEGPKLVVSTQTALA

SF-295 [15] = assay: Growth inhibition against human SF-295 cells assessed as total growth inhibitory concentration incubated for 48 hrs by sulforhodamine B assay; type: functional
OVCAR-4 = assay: Growth inhibition against human OVCAR-4 cells incubated for 48 hrs by sulforhodamine B assay; type: functional
OVCAR-5 = assay: Growth inhibition against human OVCAR-5 cells incubated for 48 hrs by sulforhodamine B assay; type: functional

## COc1ccc(-c2cn3ccnc3c(-c3ccc4ncn(C5CCCCC5)c4c3)n2)cc1
K562 [1]
  CC50: > 100 µM
UACC-257
  CC50: > 100 µM
MDA-MB-435
  TGI: > 100 µM
RXF 393
  CC50: > 100 µM
SF-295 [2]
  CC50: > 100 µM
K562 [3]
  GI50: 0.422 µM
Calf thymus DNA [4]
  KSV: 1.68 10^4/M
K562 [5]
  growth at 1 µM: 25%
SW-620
  growth at 10 µM: 29%
Calf thymus DNA [6]
  Activity: 60%
Malme-3M
  TGI: > 100 µM
Calf thymus DNA [7]
  KSV: 0.73 10^4/M
Calf thymus DNA [8]
  Kq: 1.68 10^12/M/s
SNB-75
  CC50: > 100 µM
SK-OV-3
  TGI: 7.64 µM
Calf thymus DNA [9]
  deltaG: -5.85 kcal/mol
T47D
  TGI: 4.5 µM
SN12C
  growth at 100 µM: 31%
LOX IMVI
  TGI: > 100 µM
Calf thymus DNA [10]
  Kq: 0.73 10^12/M/s
Calf thymus DNA [11]
  deltaH: -69.3 kcal/mol
Calf thymus DNA [12]
  Kb: 4.57 10^4/M
NCI-H226
  TGI: > 100 µM
UO-31
  growth at 100 µM: 26%
HCT-116
  CC50: > 100 µM
Calf thymus DNA [13]
  deltaG: -7.91 kcal/mol
UACC-62
  TGI: > 100 µM
Calf thymus DNA [14]
  Kb: 0.02 10^4/M
EKVX
  TGI: > 100 µM

## c1ccc(Cn2cnc3ccc(-c4nc(-c5ccc6c(c5)ncn6C5CCCCC5)cn5ccnc45)cc32)cc1
786-0
  TGI: > 100 µM
NCI-H522
  growth at 100 µM: -42%
Albumin
  Activity: 75%
SF-295 [15]
  TGI: 2.98 µM
OVCAR-4
  GI50: 3.06 µM
OVCAR-5
  GI50: 2.64 µM
